Data reported in ChEMBL document CHEMBL1133760, “4-(3-Chloro-4-methoxybenzyl)aminophthalazines: synthesis and inhibitory activity toward phosphodiesterase 5” (J Med Chem, 2000).
pEC50, pIC50: −log10 of the molar value. Where a name gives a salt, the structure may show the parent alone.

Key:
Sus scrofa = species: Sus scrofa; test: Vasorelaxant effect was evaluated on isolated porcine coronary arteries precontracted with PGF-2 alpha; type: functional
How it was run: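 Endothelium-intact porcine coronary artery strips were held in Krebs-Henseleit (37 °C, pH 7.4, 95% O2-5% CO2) at 1 g resting tension. Endothelium was verified by 10^-8 M bradykinin relaxation after 50 mM KCl contraction. Strips were contracted with 10^-5 M PGF2α, then given cumulative compound additions. Relaxation was expressed as % of the PGF2α contraction. EC50 came from log concentration curves, as the mean of two experiments.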

[1] = Pharmacokinetic parameter, Bioavailability (F) after 0.3 mg/kg po administration in rats; type: ADME, organism-based; conditions: rat, in vivo, read-out: BA
How it was run: (§1)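 Rats received a 0.3 mg/kg dose intravenously or orally, with n = 4 per route. Plasma pharmacokinetic parameters were then derived.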

[2] = Pharmacokinetic parameter, Cmax (plasma conc.) after 0.3 mg/kg po administration in rats; type: ADME, organism-based; parameters: dose 0.3 mg/kg, route oral; conditions: rat; how it was run: as §1
[3] = Pharmacokinetic parameter, AUC (area under curve) after 0.3 mg/kg po administration in rats; type: ADME, organism-based; parameters: dose 0.3 mg/kg, route oral; conditions: rat, in vivo; how it was run: as §1
[4] = Pharmacokinetic parameter, AUC (area under curve) after 0.3 mg/kg iv administration in rats; type: ADME, organism-based; parameters: dose 0.3 mg/kg, route intravenous; conditions: rat, in vivo; how it was run: as §1
[5] = Pharmacokinetic parameter, tmax after 0.3 mg/kg po administration in rats; type: ADME, organism-based; parameters: dose 0.3 mg/kg, route oral; conditions: rat, in vivo; how it was run: as §1
Phosphodiesterase 3A [6] = biological target: T1, Phosphodiesterase 3A (Sus scrofa, UniProt Q9XSW7); test: Inhibition of phosphodiesterase 3 (PDE3) from porcine platelets, range 11.4-26.9
T1 sequence (Q9XSW7 whole entry): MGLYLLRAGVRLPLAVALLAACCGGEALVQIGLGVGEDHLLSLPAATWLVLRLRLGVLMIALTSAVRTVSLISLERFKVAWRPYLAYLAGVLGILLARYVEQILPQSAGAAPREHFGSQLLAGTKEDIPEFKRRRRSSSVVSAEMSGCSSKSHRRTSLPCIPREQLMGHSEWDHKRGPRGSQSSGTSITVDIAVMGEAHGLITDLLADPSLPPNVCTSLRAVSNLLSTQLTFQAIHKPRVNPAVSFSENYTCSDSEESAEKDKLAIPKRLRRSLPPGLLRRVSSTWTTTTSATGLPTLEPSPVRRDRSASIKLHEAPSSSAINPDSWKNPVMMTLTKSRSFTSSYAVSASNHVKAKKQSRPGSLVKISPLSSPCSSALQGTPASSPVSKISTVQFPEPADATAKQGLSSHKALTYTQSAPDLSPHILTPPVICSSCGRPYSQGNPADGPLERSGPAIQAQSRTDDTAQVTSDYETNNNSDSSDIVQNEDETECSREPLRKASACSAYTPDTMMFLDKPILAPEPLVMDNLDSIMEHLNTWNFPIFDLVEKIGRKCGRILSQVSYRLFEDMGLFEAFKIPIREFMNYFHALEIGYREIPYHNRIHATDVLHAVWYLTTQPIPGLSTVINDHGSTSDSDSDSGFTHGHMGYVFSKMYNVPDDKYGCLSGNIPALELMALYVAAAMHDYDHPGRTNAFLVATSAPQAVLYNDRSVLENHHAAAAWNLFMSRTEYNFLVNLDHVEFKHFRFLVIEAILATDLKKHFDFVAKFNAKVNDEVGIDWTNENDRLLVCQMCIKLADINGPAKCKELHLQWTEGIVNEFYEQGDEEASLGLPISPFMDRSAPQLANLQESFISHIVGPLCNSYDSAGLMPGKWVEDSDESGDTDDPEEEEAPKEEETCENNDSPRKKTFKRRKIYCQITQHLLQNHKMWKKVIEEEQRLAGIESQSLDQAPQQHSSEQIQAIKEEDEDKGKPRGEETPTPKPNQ
How it was run: (§2)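 Two-step radioisotopic PDE activity assay (modified) with 1 µM [3H]cGMP as substrate. Enzymes were isolated from porcine tissues, and PDE5 was purified by DEAE-Toyopearl 650S chromatography. Inhibitors were diluted from DMSO into assay buffer over 10^-10 to 10^-6 M, with 1% (v/v) DMSO final. IC50 came from log concentration-inhibition curves (at least four points), as the mean of three experiments.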

[7] = Inhibition of phosphodiesterase 1 (PDE1) from porcine adrenal tissue, range 20.0-34.4; parameters: species or system Sus scrofa; conditions: in the assay text read “porcine aorta” for “porcine adrenal tissue”; how it was run: as §2
PDE II [8] = biological target: T2, PDE II (Sus scrofa, UniProt F1SUV3); test: Inhibition of phosphodiesterase 2 (PDE2) from porcine platelets, range 0.841-1.15; conditions: in the assay text read “porcine adrenal” for “porcine platelets”; how it was run: as §2
Phosphodiesterase 4A [9] = biological target: T3, Phosphodiesterase 4A (Sus scrofa, UniProt O77823); test: Inhibition of phosphodiesterase 4 (PDE4) from porcine liver, range 1.01-1.36; how it was run: as §2
T3 sequence (O77823 whole entry): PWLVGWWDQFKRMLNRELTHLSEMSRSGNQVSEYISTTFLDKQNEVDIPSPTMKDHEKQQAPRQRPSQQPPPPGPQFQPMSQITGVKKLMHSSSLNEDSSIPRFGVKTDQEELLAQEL

[10] = Pharmacokinetic parameter, t1/2 after 0.3 mg/kg iv administration in rats; type: ADME, organism-based; parameters: dose 0.3 mg/kg, route intravenous; conditions: rat, in vivo; how it was run: as §1
Phosphodiesterase 3A [11] = biological target: T1, Phosphodiesterase 3A; test: Inhibition of phosphodiesterase 3 (PDE3) from porcine platelets, range 31.8-60.7
[12] = Inhibition of phosphodiesterase 1 (PDE1) from porcine adrenal tissue, range 51.1-108; parameters: species or system Sus scrofa; conditions: in the assay text read “porcine aorta” for “porcine adrenal tissue”; how it was run: as §2
[13] = Inhibition of phosphodiesterase 1 (PDE1) from porcine adrenal tissue; type: tissue-based, Sus scrofa; conditions: in the assay text read “porcine aorta” for “porcine adrenal tissue”; how it was run: as §2
Phosphodiesterase 4A [14] = biological target: T3, Phosphodiesterase 4A; test: Inhibition of phosphodiesterase 4 (PDE4) from porcine liver, range 10.4-16.3
How it was run: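 PDE4 isolated from porcine liver; activity measured by a modified two-step radioisotopic assay. Compounds dissolved in DMSO and diluted in assay buffer to 10^-10 to 10^-6 M, with 1% (v/v) final DMSO. IC50 taken from logarithmic concentration-inhibition curves of at least four points, as the mean of three experiments.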

Phosphodiesterase 3A [15] = biological target: T1, Phosphodiesterase 3A; test: Inhibition of phosphodiesterase 3 (PDE3) from porcine platelets; how it was run: as §2
Phosphodiesterase 4A [16] = biological target: T3, Phosphodiesterase 4A; test: Inhibition of phosphodiesterase 4 (PDE4) from porcine liver; how it was run: as §2
PDE II [17] = biological target: T2, PDE II; test: Inhibition of phosphodiesterase 2 (PDE2) from porcine adrenal
[18] = Inhibition of phosphodiesterase 1 (PDE1) from porcine adrenal tissue, range 26.5-36.7; parameters: species or system Sus scrofa; conditions: in the assay text read “porcine aorta” for “porcine adrenal tissue”; how it was run: as §2

`COc1ccc(CNc2nnc(N3CCC(O)CC3)c3ccc(Cl)cc23)cc1Cl` gave a pEC50 (Sus scrofa) of 6.11.
Work on `COc1ccc(CNc2nnc(N3CCN(CCO)CC3)c3ccc(C#N)cc23)cc1Cl` yielded a pEC50 (Sus scrofa) of 7.00.
`COc1ccc(CNc2nnc(N3CCC(O)CC3)c3ccc([N+](=O)[O-])cc23)cc1Cl` gave a pEC50 (Sus scrofa) of 7.52.
For `COc1ccc(CNc2nnc(N3CCC(C)(O)CC3)c3ccc(C#N)cc23)cc1Cl`, the pEC50 (Sus scrofa) was 6.89.
Work on `COc1ccc(CNc2nnc(N3CCC(OC)CC3)c3ccc(C#N)cc23)cc1Cl` yielded a pEC50 (Sus scrofa) of 7.00.
Work on `COc1ccc(CNc2nnc(N3CC[S+]([O-])CC3)c3ccc(C#N)cc23)cc1Cl` yielded a pEC50 (Sus scrofa) of 7.30.
Compound `COc1ccc(CNc2nnc(N3CCC(O)CC3)c3ccc(C(F)(F)F)cc23)cc1Cl` has a pEC50 (Sus scrofa) of 6.92.
For `COc1ccc(CNc2nnc(N3CCC(O)CC3)c3ccc(C#N)cc23)cc1Cl.Cl`, the bioavailability [1] was 19.5%, the Cmax [2] was 25.5 ng/mL and the AUC [3] was 32.4 ng·h/mL. For the same compound, the AUC [4] was 166 ng·h/mL, the Tmax [5] was 0.25 h and the pIC50 (Phosphodiesterase 3A [6]) was 4.76. For the same compound, the pIC50 [7] was 4.58, the pIC50 (PDE II [8]) was 6.01 and the pIC50 (Phosphodiesterase 4A [9]) was 5.93. It also gave a pEC50 (Sus scrofa) of 7.89 and a half-life [10] of 2.2 h.
In the case of `COc1ccc(CNc2nnc(N3CCC(CCO)CC3)c3ccc(C#N)cc23)cc1Cl`, the pEC50 (Sus scrofa) was 7.52.
`COc1ccc(CNc2nnc(N3CCC(=O)CC3)c3ccc(C#N)cc23)cc1Cl` gave a pEC50 (Sus scrofa) of 7.89.
For `COc1ccc(CNc2nnc(N3CC=CCC3)c3ccc(C#N)cc23)cc1Cl`, the pEC50 (Sus scrofa) was 6.89.
For `COc1ccc(CNc2nnc(N3CCC(CO)CC3)c3ccc(C#N)cc23)cc1Cl`, the pEC50 (Sus scrofa) was 7.72.
In the case of `COc1ccc(CNc2nnc(N3CCCCC3)c3ccc(C#N)cc23)cc1Cl`, the pEC50 (Sus scrofa) was 7.41.
`COc1ccc(CNc2nnc(N3CCNCC3)c3ccc(C#N)cc23)cc1Cl` gave a pEC50 (Sus scrofa) of 6.06.
With `COc1ccc(CNc2nnc(N3CCC(C(=O)O)CC3)c3ccc(C#N)cc23)cc1Cl` the pEC50 (Sus scrofa) was 6.77.
`COc1ccc(CNc2nnc(N3CCN(C)CC3)c3ccc(C#N)cc23)cc1Cl` gave a pEC50 (Sus scrofa) of 6.49.
Compound `OCCN(CCO)c1nc(N2CCCCC2)c2nc(N(CCO)CCO)nc(N3CCCCC3)c2n1` [DIPYRIDAMOLE] has a pIC50 (Phosphodiesterase 3A [11]) of 4.36 and a pIC50 [12] of 4.13.
`Cc1[nH]c(=O)c(C#N)cc1-c1ccncc1` [MILRINONE] gave a pIC50 [13] of under 4.00 and a pIC50 (Phosphodiesterase 4A [14]) of 4.89.
`COc1ccc(C2CNC(=O)C2)cc1OC1CCCC1` (stereo not drawn) [ROLIPRAM] showed a pIC50 (Phosphodiesterase 3A [15]) of under 4.00, a pIC50 [13] of under 4.00 and a pIC50 (Phosphodiesterase 4A [16]) of 5.44. It also gave a pIC50 (PDE II [17]) of under 4.00.
Compound `CCCc1nn(C)c2c(=O)[nH]c(-c3cc(S(=O)(=O)N4CCN(C)CC4)ccc3OCC)nc12` [SILDENAFIL CITRATE] has a pEC50 (Sus scrofa) of 7.42.
With `CCCOc1ccccc1-c1nc2[nH]nnc2c(=O)[nH]1` [ZAPRINAST] the pIC50 (Phosphodiesterase 3A [15]) was under 4.00, the pIC50 [18] was 4.51 and the pIC50 (Phosphodiesterase 4A [16]) was under 4.00.
